What all share (type): functional
For assay [1], the system named is MCF7. Nature of the assay: Induction of apoptosis in human MCF7 cells assessed as early apoptotic cells at 1 uM after 24 hrs by Annexin V-FITC/propidium iodide staining-based flow cytometric analysis (reference value: 2.1%). In a few lines: (§1)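 Log-phase cells seeded in 6-well plates and treated after adhesion; incubated in cycles of 6 h on/6 h off up to 48 h. Collected after PBS washes and trypsin, resuspended in Ca2+-enriched binding buffer. Stained with annexin V (1 µg/mL) plus PI (0.5 µg/mL) 15 min in the dark at room temperature. 10,000 events, FL1 vs FL2. At least three repeats.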
On the technique in general: Flow cytometry measures light scatter and fluorescence of single cells or particles in a stream.

The test system of assay [2] is MCF7. Description: Induction of apoptosis in human MCF7 cells assessed as early apoptotic cells at 50 uM after 6 hrs by Annexin V-FITC/propidium iodide staining-based flow cytometric analysis (reference value: 2%). An outline of the steps:
as §1

In assay [3] the test system is MCF7. Nature of the assay: Induction of apoptosis in human MCF7 cells assessed as viable cells at 1 uM after 48 hrs by Annexin V-FITC/propidium iodide staining-based flow cytometric analysis (reference value: 87.9%). To be noted: MCF7, 48 h, read-out: Activity.
For assay [4], the system named is MCF7. Nature of the assay: Induction of apoptosis in human MCF7 cells assessed as necrotic cells at 50 uM after 6 hrs by Annexin V-FITC/propidium iodide staining-based flow cytometric analysis (reference value: 0.5%).

Take `COc1cc([C@@H]2c3cc4c(cc3[C@@H](O[C@@H]3O[C@@H]5CO[C@@H](C)O[C@H]5[C@H](O)[C@H]3O)[C@H]3COC(=O)[C@H]23)OCO4)cc(OC)c1O` [ETOPOSIDE]: the Activity with MCF7 [1] was determined as 2.2%; with MCF7 [2], 2.9%; in the assay with MCF7 [4], 0.8%. Further, the viability at 1 µM with MCF7 [3] is 79.1%.

Values taken from ChEMBL document CHEMBL4346667 (Eur J Med Chem, 2019).
